According to ChEMBL document CHEMBL2046332, “Substrate analog studies of the ω-regiospecificity of Mycobacterium tuberculosis cholesterol metabolizing cytochrome P450 enzymes CYP124A1, CYP125A1 and CYP142A1” (Bioorg Med Chem, 2012):
The source made the active and inactive calls. The calls are words filed in the database; no cut-off is given here.

How the values were obtained:
[1] = system: Mycobacterium tuberculosis; test: Binding affinity to Mycobacterium tuberculosis CYP124A1 assessed as type 1 binding mode at 0.05 to 0.2 uM by UV-visible spectrophotometry
Method in brief: (§1)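 Spectral titration of each P450 with steroid solubilised in methyl β-cyclodextrin. Ligand-induced low-spin/high-spin shifts were followed in the Soret region and at ~650 nm to assign binding type. Absolute spectra of the P450–steroid complexes were also examined.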

[2] = molecular target: T1, Steroid C26-monooxygenase (Mycobacterium tuberculosis, UniProt P9WPP1); test: Activity of Mycobacterium tuberculosis CYP125A1 assessed as apparent turnover number at 50 uM incubated for 1 hr at 25 degC by GC-MS method
T1 sequence (P9WPP1 whole entry): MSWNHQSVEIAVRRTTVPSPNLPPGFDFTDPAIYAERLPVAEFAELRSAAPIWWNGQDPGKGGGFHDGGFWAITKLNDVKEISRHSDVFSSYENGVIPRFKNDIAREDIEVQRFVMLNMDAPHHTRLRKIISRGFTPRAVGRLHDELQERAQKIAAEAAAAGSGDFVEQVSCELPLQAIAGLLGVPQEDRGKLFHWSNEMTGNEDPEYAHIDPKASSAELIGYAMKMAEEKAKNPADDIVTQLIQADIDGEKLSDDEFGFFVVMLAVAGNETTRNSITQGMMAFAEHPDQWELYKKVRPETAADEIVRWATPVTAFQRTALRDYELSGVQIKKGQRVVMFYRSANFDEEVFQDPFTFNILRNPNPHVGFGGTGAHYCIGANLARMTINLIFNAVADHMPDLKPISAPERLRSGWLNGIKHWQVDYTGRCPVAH
Method in brief: (§2)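 Each P450 (250 nM) was incubated with 50 μM substrate, 5 μg catalase, 50 μg/mL ferredoxin, 0.16 U/mL ferredoxin-NADP+ reductase, and an NADPH-regenerating system (1 mM glucose-6-phosphate, 2.4 U/mL G6P dehydrogenase, 5 mM MgCl2, 800 μM NADP+). Buffer was 50 mM potassium phosphate pH 7.5, 25 °C, 1 h. Quenched with HCl, extracted into hexanes, TMS-derivatised, GC-MS. Controls lacked P450 or NADPH.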

[3] = system: Mycobacterium tuberculosis; test: Activity of Mycobacterium tuberculosis CYP142A1 assessed as apparent turnover number at 50 uM incubated for 1 hr at 25 degC by GC-MS method; method in brief: as §2
[4] = molecular target: T1, Steroid C26-monooxygenase; test: Activity of Mycobacterium tuberculosis CYP125A1 assessed as relative apparent turnover number at 50 uM incubated for 1 hr at 25 degC by GC-MS method relative to cholesterol
[5] = system: Mycobacterium tuberculosis; test: Binding affinity to Mycobacterium tuberculosis CYP142A1 assessed as type 1 binding mode at 0.05 to 0.2 uM by UV-visible spectrophotometry; method in brief: as §1
[6] = system: Mycobacterium tuberculosis; test: Activity of Mycobacterium tuberculosis CYP142A1 assessed as relative apparent turnover number at 50 uM incubated for 1 hr at 25 degC by GC-MS method relative to cholesterol
[7] = molecular target: T1, Steroid C26-monooxygenase; test: Binding affinity to Mycobacterium tuberculosis CYP125A1 assessed as type 1 binding mode at 0.05 to 0.2 uM by UV-visible spectrophotometry; method in brief: as §1
[8] = system: Mycobacterium tuberculosis; test: Activity of Mycobacterium tuberculosis CYP124A1 assessed as compound oxidation at 50 uM incubated for 1 hr at 25 degC by GC-MS method; method in brief: as §2
[9] = system: Mycobacterium tuberculosis; test: Activity of Mycobacterium tuberculosis CYP142A1 assessed as compound oxidation at 50 uM incubated for 1 hr at 25 degC by GC-MS method; method in brief: as §2
[10] = system: Mycobacterium tuberculosis; test: Activity of Mycobacterium tuberculosis CYP124A1 assessed as relative apparent turnover number at 50 uM incubated for 1 hr at 25 degC by GC-MS method relative to cholesterol
[11] = system: Mycobacterium tuberculosis; test: Activity of Mycobacterium tuberculosis CYP124A1 assessed as apparent turnover number at 50 uM incubated for 1 hr at 25 degC by GC-MS method; method in brief: as §2

SMILES | Activity [1] | Activity [5] | Activity [7] | Activity [8] | Activity [9] | other results
CC(C)=CCC[C@@H](C)[C@H]1CC[C@@]2(C)C3=C(CC[C@]12C)[C@@]1(C)CC[C@H](O)C(C)(C)[C@@H]1CC3 [LANOSTEROL] | Active | Active | Active |  |  | Kcat(app) [2]: 0.1728 s⁻¹; Kcat(app) [3]: 0.368 s⁻¹; Activity [4]: 37%; Activity [6]: 132%
CC(Cl)CCC[C@@H](C)[C@H]1CC[C@H]2[C@@H]3CCC4=CC(=O)CC[C@]4(C)[C@H]3CC[C@]12C (mixture of isomers) |  |  |  | Active | Active | 
CC(Cl)CCC[C@@H](C)[C@H]1CC[C@H]2[C@@H]3CC=C4C[C@@H](O)CC[C@]4(C)[C@H]3CC[C@]12C (mixture of isomers) | Active | Active | Active |  |  | Kcat(app) [2]: 0.122 s⁻¹; Activity [10]: 29.8%; Kcat(app) [3]: 0.15 s⁻¹; Kcat(app) [11]: 0.0075 s⁻¹; Activity [4]: 26%; Activity [6]: 53.7%
CC(C)CCC[C@@H](C)[C@H]1CC[C@H]2[C@@H]3CC[C@@H]4CC(=O)CC[C@]4(C)[C@H]3CC[C@]12C |  |  |  | Active | Active | 
C[C@H](CCCBr)[C@H]1CC[C@H]2[C@@H]3CCC4=CC(=O)CC[C@]4(C)[C@H]3CC[C@]12C |  |  |  | Active | Active | 
CCCCC[C@@H](C)[C@H]1CC[C@H]2[C@@H]3CCC4=CC(=O)CC[C@]4(C)[C@H]3CC[C@]12C |  |  |  | Active | Active | 
CC(C)CCC[C@@H](C)[C@H]1CC[C@H]2[C@@H]3CCC4=CC(=O)CC[C@]4(C)[C@H]3CC[C@]12C [4-CHOLESTEN 3-ONE] | Active | Active | Active | Active | Active | 
C=CCCC[C@@H](C)[C@H]1CC[C@H]2[C@@H]3CCC4=CC(=O)CC[C@]4(C)[C@H]3CC[C@]12C |  |  |  | Active | Active | 
CSCCC[C@@H](C)[C@H]1CC[C@H]2[C@@H]3CCC4=CC(=O)CC[C@]4(C)[C@H]3CC[C@]12C |  |  |  | Active | Active | 
C=C(C)CCC[C@@H](C)[C@H]1CC[C@H]2[C@@H]3CCC4=CC(=O)CC[C@]4(C)[C@H]3CC[C@]12C |  |  |  | Active | Active | 
CC(C)CCC[C@@H](C)[C@H]1CC[C@H]2[C@@H]3CC=C4C[C@@H](O)CC[C@]4(C)[C@H]3CC[C@]12C [CHOLESTEROL] | Active | Active | Active |  |  | Kcat(app) [2]: 0.467 s⁻¹; Kcat(app) [3]: 0.278 s⁻¹; Kcat(app) [11]: 0.025 s⁻¹
CCC(C)CCC[C@@H](C)[C@H]1CC[C@H]2[C@@H]3CCC4=CC(=O)CC[C@]4(C)[C@H]3CC[C@]12C (mixture of isomers) |  |  |  | Active | Active | 
CC(Br)CCC[C@@H](C)[C@H]1CC[C@H]2[C@@H]3CCC4=CC(=O)CC[C@]4(C)[C@H]3CC[C@]12C (mixture of isomers) |  |  |  | Active | Active | 
CC(C)=CCC[C@@H](C)[C@H]1CC[C@@]2(C)C3=C(CC[C@]12C)[C@@]1(C)CCC(=O)C(C)(C)[C@@H]1CC3 |  |  |  | Active | Active | 
CC(C)=CCC[C@@H](C)[C@H]1CC[C@H]2[C@@H]3CCC4=CC(=O)CC[C@]4(C)[C@H]3CC[C@]12C |  |  |  | Active | Active | 
CCC(C)CCC[C@@H](C)[C@H]1CC[C@H]2[C@@H]3CC=C4C[C@@H](O)CC[C@]4(C)[C@H]3CC[C@]12C (mixture of isomers) | Active | Active | Active |  |  | Kcat(app) [2]: 0.317 s⁻¹; Kcat(app) [3]: 0.163 s⁻¹; Activity [4]: 68.1%; Activity [6]: 58.7%
